Laboratory results published in ChEMBL document CHEMBL3351899, “Novologues containing a benzamide side chain manifest anti-proliferative activity against two breast cancer cell lines” (Bioorg Med Chem Lett, 2014).
The source made the active and inactive calls. The rule behind the calls is not given here.

How the values were obtained:
[1] = Antiproliferative activity against human SKBR3 cells; format: functional, cell-based, SK-BR-3; details: for EC50: Homo sapiens, SK-BR-3
In short: (§1)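 Cell-based antiproliferation assay in SKBr3 (ER-negative, HER2-overexpressing) and MCF-7 (ER-positive) breast cancer cells. Values are mean ± standard deviation from at least two separate experiments, each run in triplicate.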

[2] = test system: MCF7; experiment: Antiproliferative activity against human MCF7 cells; format: functional; in short: as §1
[3] = target: Heat shock protein HSP 90-beta (Homo sapiens) (UniProt P08238); experiment: Inhibition of HSP90-mediated Her2 degradation in human MCF7 cell lysate after 24 hrs by Western blot analysis; format: cell-based
In short: (§2)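 MCF7 cells grown to confluence, seeded at 0.4 x 10^6 cells/well, incubated 24 h, then treated 24 h with varying compound concentrations (0.25% DMSO final) or DMSO vehicle; geldanamycin 0.5 µM as positive control. Cells lysed with protease/phosphatase inhibitors and clarified at 14,000g, 15 min, 4 °C. 5 µg protein run on reducing 10% gels, PVDF transfer, immunoblot with HRP secondary and chemiluminescent detection; actin as loading control.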

[4] = target: Heat shock protein HSP 90-beta (Homo sapiens) (UniProt P08238); experiment: Inhibition of HSP90-mediated Raf-1 degradation in human MCF7 cell lysate after 24 hrs by Western blot analysis; format: cell-based; in short: as §2
[5] = target: Heat shock protein HSP 90-beta (Homo sapiens) (UniProt P08238); experiment: Inhibition of HSP90-mediated p-Akt degradation in human MCF7 cell lysate after 24 hrs by Western blot analysis; format: cell-based; in short: as §2
[6] = test system: MCF7; experiment: Effect on HSP90 level in human MCF7 cell lysate at 1 to 25 uM after 24 hrs by Western blot analysis; format: functional, cell-based; in short: as §2

Sequence of Heat shock protein HSP 90-beta (Homo sapiens) (P08238 whole entry): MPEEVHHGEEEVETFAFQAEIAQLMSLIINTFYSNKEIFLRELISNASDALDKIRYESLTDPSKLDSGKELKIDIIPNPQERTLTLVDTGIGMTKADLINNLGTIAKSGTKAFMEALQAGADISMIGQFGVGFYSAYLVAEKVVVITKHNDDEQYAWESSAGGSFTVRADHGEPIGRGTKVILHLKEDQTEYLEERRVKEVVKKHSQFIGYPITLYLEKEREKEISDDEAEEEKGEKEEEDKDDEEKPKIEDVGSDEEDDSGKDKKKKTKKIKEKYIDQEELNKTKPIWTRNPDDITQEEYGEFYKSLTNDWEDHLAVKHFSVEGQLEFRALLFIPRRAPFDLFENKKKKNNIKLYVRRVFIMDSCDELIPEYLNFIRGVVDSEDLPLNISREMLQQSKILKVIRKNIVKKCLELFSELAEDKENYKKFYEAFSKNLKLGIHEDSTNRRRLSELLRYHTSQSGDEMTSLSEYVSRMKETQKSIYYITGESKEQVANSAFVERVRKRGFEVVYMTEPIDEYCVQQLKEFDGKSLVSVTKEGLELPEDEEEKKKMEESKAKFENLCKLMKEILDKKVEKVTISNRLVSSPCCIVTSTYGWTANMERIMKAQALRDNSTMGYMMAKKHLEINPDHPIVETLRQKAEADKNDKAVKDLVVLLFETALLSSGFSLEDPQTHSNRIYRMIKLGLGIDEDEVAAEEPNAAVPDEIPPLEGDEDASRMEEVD

Row | Compound | Activity [1] [µM] | Activity [2] [µM] | also measured
1 | CO[C@@H]1[C@@H](O)[C@@H](O)[C@H](Oc2ccc(CCNC(=O)c3ccccc3)c(-c3cccc(C(F)(F)F)c3)c2)OC1(C)C | 41.9 | 44.44 | –
2 | COc1cccc(-c2cc(C(=O)NCCc3ccc(OC4CCN(C)CC4)cc3-c3ccccc3)ccc2OC)c1 | 6.77 | 8.12 | –
3 | CO[C@@H]1[C@@H](O)[C@@H](O)[C@H](Oc2ccc(CCNC(=O)c3ccc(Cl)cc3)c(-c3cccc(C(F)(F)F)c3)c2)OC1(C)C | 14.48 | 11.69 | –
4 | CO[C@@H]1[C@@H](O)[C@@H](O)[C@H](Oc2ccc3cc(NC(C)=O)c(=O)oc3c2C)OC1(C)C | – | – | EC50 [1]: 10 nM
5 | CN1CCC(Oc2ccc(CCNC(=O)c3ccc(C(C)(C)C)cc3)c(-c3cccc(C(F)(F)F)c3)c2)CC1 | 1.16 | 1.48 | –
6 | COc1cccc(-c2cc(C(=O)NCCc3ccc(O[C@@H]4OC(C)(C)[C@H](OC)[C@@H](O)[C@H]4O)cc3-c3cccc(C(F)(F)F)c3)ccc2OC)c1 | 13.98 | 18.4 | –
7 | COc1cccc(-c2cc(C(=O)NCCc3ccc(OC4CCN(C)CC4)cc3-c3cccc(C(F)(F)F)c3)ccc2OC)c1 | 1.52 | 1.62 | inhibition [3]: Dose-dependent effect; inhibition [4]: Dose-dependent effect; inhibition [5]: Dose-dependent effect; Activity [6]: Active
8 | CN1CCC(Oc2ccc(CCNC(=O)c3ccccc3)c(-c3cccc(C(F)(F)F)c3)c2)CC1 | 13.22 | 15.07 | –
9 | COc1cccc(-c2cc(C(=O)NCCc3ccc(OC4CCN(C)CC4)cc3-c3cccc(F)c3)ccc2OC)c1 | 2.82 | 3.19 | –
10 | CO[C@@H]1[C@@H](O)[C@@H](O)[C@H](Oc2ccc(CCNC(=O)c3ccc(C(C)(C)C)cc3)c(-c3cccc(C(F)(F)F)c3)c2)OC1(C)C | 21.78 | 23.69 | –
11 | CN1CCC(Oc2ccc(CCNC(=O)c3ccc(Cl)cc3)c(-c3cccc(C(F)(F)F)c3)c2)CC1 | 1.87 | 2.11 | –
12 | COc1ccc(C(=O)NCCc2ccc(OC3CCN(C)CC3)cc2-c2cccc(C(F)(F)F)c2)cc1 | 2.71 | 4.82 | –
13 | CO[C@@H]1[C@@H](O)[C@@H](O)[C@H](Oc2ccc(CCNC(C)=O)c(-c3cccc(C(F)(F)F)c3)c2)OC1(C)C | – | >500 | EC50 [1]: > 500000 nM
14 | COc1cccc(-c2cc(C(=O)NCCc3ccc(OC4CCN(C)CC4)cc3-c3cccc(Cl)c3)ccc2OC)c1 | 5.63 | 6.87 | –
15 | COc1ccc(C(=O)NCCc2ccc(O[C@@H]3OC(C)(C)[C@H](OC)[C@@H](O)[C@H]3O)cc2-c2cccc(C(F)(F)F)c2)cc1 | 14.02 | 12.1 | –
16 | COc1cccc(-c2cc(OC3CCN(C)CC3)ccc2CCNC(=O)c2ccc(OC)c(-c3cccc(OC)c3)c2)c1 | 11.54 | 12.36 | –
